Test results published in publication PMC6244714 (European Journal of Drug Metabolism and Pharmacokinetics, 2018).
≈ marks a conversion by molar mass, not a printed value. Read-outs that look alike come from different tables or passages of the source.

Tests used:
[1] = assay type: in vivo, human; conditions: healthy subjects
Summary of the method: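 Open-label, one-sequence, two-period crossover in healthy males and females aged 18–55 years with BMI 18.5–29.9 kg/m2. Period 1: single oral 100 mg tablet of test compound after an ≥8 h fast. Period 2: proton-pump inhibitor 40 mg once daily on Days 1–9, with test compound given 2 h after it on Day 7. Safety was assessed in all subjects dosed with test compound, using TEAE nature, frequency and severity, blood pressure, pulse, hematology, biochemistry, urinalysis and 12-lead ECG.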

gastric pH = conditions: omeprazole 40 mg once daily, healthy subjects; cited from earlier work
CYP2C19 = conditions: cited from earlier work
[2] = assay type: in vivo, human
[3] = ref data on file, cited from earlier work
[4] = healthy volunteers; cited from earlier work
[5] = cited from earlier work

Compound | Total number of TEAEs reported [1] | gastric pH (gastric pH) | inhibitor of CYP2C19 (CYP2C19) | AUC ([2]; human, plasma, po, 40 mg) [ng·h/mL] | mean trough ([2]; omeprazole 40 mg daily oral, Day 7 of Period 2, plasma) [ng/mL] | solubility ([3]; 50 mM potassium phosphate buffer at pH 7.5) [µg/mL] | in vitro solubility ([3]; pH ~ 5) [µg/mL] | solubility ([3]; simulated gastric fluid buffer at pH 1.2) [µg/mL] | impact on Cmax or AUCinf of S- or R-warfarin [4] | Overall safety and tolerability ([1]; 100 mg roxadustat alone or in combination with multiple daily oral doses of 40 mg omeprazole) | substrate for CYP2C19 (CYP2C19; background statement, no reference given) | terminal elimination half-life (t½) ([5]; after a single dose) [h] | time to maximum plasma concentration ([5]; after oral administration)
COc1ccc2[nH]c([S+]([O-])Cc3ncc(C)c(OC)c3C)nc2c1 (stereo not shown) [Omeprazole] | eight | ~ 5 | inhibitor | 4230 | 0.494 |  |  |  |  |  |  |  | 
Cc1nc(C(=O)NCC(=O)O)c(O)c2ccc(Oc3ccccc3)cc12 [Roxadustat] |  |  |  |  |  | 3700 (≈ 10.5 mM) | 6 | 1 (≈ 0.00284 mM) | does not impact | safe and well tolerated | not a substrate | 12 to 14 | approximately 2 h
